Test results from article PMC4864154 (Journal of molecular biology, 2014).
Where two headings read alike, the source gives them in different places.

Assays:
GluN1-I619G/2A = GluN1-I619G/2A (Rattus norvegicus, UniProt P35439+Q00959, I619G); format: cell-based
Outline: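 Xenopus oocytes were injected with cRNA for rat GluN1-1a I619G (site-directed mutant, sequence-verified) at 1 ng and WT GluN2A at 10 ng per oocyte. Two-electrode voltage clamp at -60 mV in buffer of 115 mM NaCl, 2 mM KCl, 5 mM HEPES and 1.8 mM BaCl2, pH 7.6. Percent steady-state block of agonist-evoked current by 100 nM test compound or 0.5 mM Mg2+. Mean + SEM from 4–8 oocytes; ANOVA against WT.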

[1] = molecular target: recombinant GluN1/2A receptors (Rattus norvegicus, UniProt P35439+Q00959); format: cell-based
[2] = molecular target: GluN2A S616 Gly-substituted GluN1/2A (Rattus norvegicus, UniProt P35439+Q00959, S616G); format: cell-based; conditions: 100 nM ArgTX-636, -60 mV
Outline: (§1)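 Rat GluN1-1a and GluN2A cDNAs carrying Gly substitutions made by site-directed mutagenesis and sequence-verified. Xenopus oocytes were each injected with cRNA (1 ng GluN1, 10 ng GluN2A). Two-electrode voltage clamp at -60 mV in buffer of 115 mM NaCl, 2 mM KCl, 5 mM HEPES and 1.8 mM BaCl2, pH 7.6. Percent block of agonist-evoked steady-state current by 100 nM test compound. Mean + SEM from 4–8 oocytes; ANOVA against WT.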

GluN1-N616G/2A = GluN1-N616G/2A (Rattus norvegicus, UniProt P35439+Q00959, N616G); format: cell-based
[3] = molecular target: GluN2A V617 Gly-substituted GluN1/2A (Rattus norvegicus, UniProt P35439+Q00959, V617G); format: cell-based; conditions: 100 nM ArgTX-636, -60 mV
Outline: as §1

[4] = molecular target: GluN2A N614 Gly-substituted GluN1/2A (Rattus norvegicus, UniProt P35439+Q00959, N614G); format: cell-based; conditions: 100 nM ArgTX-636, -60 mV
Outline: as §1

[5] = molecular target: GluN1 E621 Gly-substituted GluN1/2A (Rattus norvegicus, UniProt P35439+Q00959, E621G); format: cell-based; conditions: 100 nM ArgTX-636, -60 mV
Outline: as §1

[6] = molecular target: GluN2A N615 Gly-substituted GluN1/2A (Rattus norvegicus, UniProt P35439+Q00959, N615G); format: cell-based; conditions: 100 nM ArgTX-636, -60 mV
Outline: as §1

[7] = molecular target: GluN1 S617 Gly-substituted GluN1/2A (Rattus norvegicus, UniProt P35439+Q00959, S617G); format: cell-based
[8] = test system: GluN1/2A and GluN1/2B over GluN1/2C and GluN1/2D NMDAR subtypes; conditions: ref [44]; [48]; cited from earlier work
WT GluN1/2A = WT GluN1/2A (Rattus norvegicus, UniProt P35439+Q00959); experiment: Two-electrode voltage-clamp, steady-state block in Xenopus oocytes, WT receptor; format: cell-based
[9] = holding potential -80 mV, Glu 100 μM, Gly 50 μM, HEK293

Sequence of recombinant GluN1/2A receptors (Q00959 23-1464, other chains not shown): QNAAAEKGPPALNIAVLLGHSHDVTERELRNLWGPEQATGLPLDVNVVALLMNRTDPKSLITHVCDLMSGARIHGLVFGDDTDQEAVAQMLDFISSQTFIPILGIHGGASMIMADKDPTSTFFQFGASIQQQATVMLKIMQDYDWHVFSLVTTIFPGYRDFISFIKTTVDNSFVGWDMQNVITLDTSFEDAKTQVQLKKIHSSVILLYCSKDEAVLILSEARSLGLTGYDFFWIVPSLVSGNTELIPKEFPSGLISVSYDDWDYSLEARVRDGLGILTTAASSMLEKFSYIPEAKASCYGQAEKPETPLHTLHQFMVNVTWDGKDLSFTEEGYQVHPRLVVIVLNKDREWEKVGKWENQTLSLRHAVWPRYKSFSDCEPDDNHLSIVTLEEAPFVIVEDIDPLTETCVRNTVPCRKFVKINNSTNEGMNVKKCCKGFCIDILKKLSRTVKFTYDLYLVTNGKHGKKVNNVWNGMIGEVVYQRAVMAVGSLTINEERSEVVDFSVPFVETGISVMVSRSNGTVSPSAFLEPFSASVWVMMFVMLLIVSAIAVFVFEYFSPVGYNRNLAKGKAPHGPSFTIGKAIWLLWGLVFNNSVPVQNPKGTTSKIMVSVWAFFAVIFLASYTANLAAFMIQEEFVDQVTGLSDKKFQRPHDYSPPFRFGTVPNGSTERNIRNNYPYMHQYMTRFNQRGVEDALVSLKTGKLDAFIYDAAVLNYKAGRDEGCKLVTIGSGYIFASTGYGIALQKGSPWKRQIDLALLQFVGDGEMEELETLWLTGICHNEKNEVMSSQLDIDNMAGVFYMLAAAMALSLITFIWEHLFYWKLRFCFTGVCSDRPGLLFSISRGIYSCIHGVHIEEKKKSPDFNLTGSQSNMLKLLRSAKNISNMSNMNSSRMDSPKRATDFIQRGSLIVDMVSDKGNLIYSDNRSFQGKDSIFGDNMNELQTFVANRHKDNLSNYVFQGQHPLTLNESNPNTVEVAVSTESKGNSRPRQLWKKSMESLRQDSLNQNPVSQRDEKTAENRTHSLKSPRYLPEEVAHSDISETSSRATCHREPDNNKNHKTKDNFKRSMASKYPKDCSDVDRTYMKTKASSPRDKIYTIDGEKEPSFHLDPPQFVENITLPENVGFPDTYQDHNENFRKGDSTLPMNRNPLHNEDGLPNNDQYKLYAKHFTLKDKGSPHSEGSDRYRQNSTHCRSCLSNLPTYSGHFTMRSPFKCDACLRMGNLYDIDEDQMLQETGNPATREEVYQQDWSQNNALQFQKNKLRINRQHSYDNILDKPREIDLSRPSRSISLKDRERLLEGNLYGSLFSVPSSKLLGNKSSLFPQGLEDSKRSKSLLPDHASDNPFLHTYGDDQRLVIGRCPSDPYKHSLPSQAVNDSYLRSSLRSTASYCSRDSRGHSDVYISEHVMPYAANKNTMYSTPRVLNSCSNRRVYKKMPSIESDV
Sequence of GluN1-N616G/2A (Q00959 23-1464, other chains not shown): as above
Sequence of GluN1-I619G/2A (Q00959 23-1464, other chains not shown): as above

With `NC(=O)C[C@H](NC(=O)Cc1ccc(O)cc1O)C(=O)NCCCCCNCCCNCCCNC(=O)[C@@H](N)CCCN=C(N)N` [ArgTX-636, argiotoxin-636] the percent steady-state block (GluN1-I619G/2A; 100 nM ArgTX-636, -60 mV, GluN1 I619G) was “less than 15%”, the “decrease in dissociation rate over -60 to -100 mV” value ([1]; 500 nM ArgTX-636, -60 to -100 mV range) was “less than 2 fold” and the “increase in rate of onset of block per 20-mV negative depolarization” value ([1]; 500 nM ArgTX-636, membrane potential below -60 mV) was “approximately 5 fold”. The “steady-state block of the current” value ([1]; 500 nM ArgTX-636 for 6 s, 100 μM Glu, -80 mV) was 96 ± 1%, the “fold higher association rate constant compared to memantine” value ([1]; ArgTX-636 Kon vs literature memantine Kon) was “approximately 10 fold” and the “association rate constant (Kon) with the open channel” value [1, 9] was 4.4 ± 0.3 × 10^6 M^-1 s^-1. For the same compound, the “dissociation rate constant (Koff) with the open channel” value [1, 9] was 0.36 ± 0.09 s⁻¹, the “mechanism of block (trapping)” value ([1]; recovery after wash in absence of agonist, 500 nM ArgTX-636, -80 mV) was “trapping blocker” and the percent steady-state block [2] was ~100%. For the same compound, the percent steady-state block (GluN1-N616G/2A; 100 nM ArgTX-636, -60 mV, GluN1 N616G) was 78%, the percent steady-state block [3] was ~100% and the percent steady-state block [4] was ~100%. The percent steady-state block [5] was “less than 15%”, the percent steady-state block [6] was ~100% and the percent steady-state block ([7]; 100 nM ArgTX-636, -60 mV, GluN1 S617G) was “less than 15%”. The “selectivity for GluN1/2A and GluN1/2B over GluN1/2C and GluN1/2D” value [8] was “more than 20 fold”.

Compound `[Mg+2]` [Mg^2+] has a percent steady-state block (GluN1-I619G/2A; 0.5 mM Mg^2+, GluN1-I619G/2A) of 53%, a percent steady-state block (GluN1-N616G/2A; 0.5 mM Mg^2+, GluN1-N616G/2A) of 28% and a percent steady-state block (WT GluN1/2A; 0.5 mM Mg^2+, WT) of 88%.

For `C[C@]12N[C@H](Cc3ccccc31)c1ccccc12` [MK-801, dizocilpine], the percent steady-state block (GluN1-N616G/2A) was “less than 40%”, the percent steady-state block [7] was “less than 40%” and the percent steady-state block (WT GluN1/2A) was 75%.
